Data on one compound can be found in ChEMBL document CHEMBL4627381, “Licochalcone A Selectively Resensitizes ABCG2-Overexpressing Multidrug-Resistant Cancer Cells to Chemotherapeutic Drugs” (J Nat Prod, 2020).

In general, pIC50 refers to −log10 of the IC50, conventionally taken in molar units.

Molecules are shown by their SMILES. pIC50: −log10 of the molar value.

The target of data set [1] is T1, Broad substrate specificity ATP-binding cassette transporter ABCG2 (Homo sapiens, UniProt Q9UNQ0).
T1 sequence (Q9UNQ0 whole entry): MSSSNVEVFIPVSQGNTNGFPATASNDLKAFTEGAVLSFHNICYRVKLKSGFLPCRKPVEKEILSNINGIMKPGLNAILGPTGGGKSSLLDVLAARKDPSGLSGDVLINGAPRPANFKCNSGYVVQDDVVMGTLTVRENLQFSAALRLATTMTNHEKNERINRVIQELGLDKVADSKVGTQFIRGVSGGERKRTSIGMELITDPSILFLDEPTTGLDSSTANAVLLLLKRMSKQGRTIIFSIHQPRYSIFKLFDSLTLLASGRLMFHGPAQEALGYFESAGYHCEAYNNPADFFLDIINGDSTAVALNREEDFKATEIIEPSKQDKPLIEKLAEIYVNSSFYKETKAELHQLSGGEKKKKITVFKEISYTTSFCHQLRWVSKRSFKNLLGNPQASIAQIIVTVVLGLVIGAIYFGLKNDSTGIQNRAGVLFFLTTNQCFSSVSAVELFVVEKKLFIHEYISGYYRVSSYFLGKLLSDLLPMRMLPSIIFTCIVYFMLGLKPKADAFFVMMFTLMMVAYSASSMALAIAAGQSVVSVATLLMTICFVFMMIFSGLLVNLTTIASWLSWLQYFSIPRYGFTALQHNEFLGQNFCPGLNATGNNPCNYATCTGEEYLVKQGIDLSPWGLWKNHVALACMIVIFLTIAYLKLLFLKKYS
Nature of the data set: Reversal of human ABCG2-mediated multidrug resistance in HEK293/R482 cells assessed as fold change in mitoxantrone IC50 at 3 uM after 72 hrs by CCK8 assay relative to mitoxantrone IC50. The data set is classed as cell-based. A digest of the protocol:
(§1)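 Cells were seeded at 5000/well for 24 h, then given colchicine, etoposide, mitoxantrone or topotecan ± non-toxic modulator (0.5–3.0 μM) for 72 h, with DMSO up to 0.5%. IC50 came from fitted curves (mean ± SD, three experiments). Fold-reversal = IC50 without modulator ÷ IC50 with modulator.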
On the technique in general: Formazan colour is commonly taken as a measure of viable cells.

Data set [2] has as its target T1, Broad substrate specificity ATP-binding cassette transporter ABCG2. Nature of the data set: Inhibition of human ABCG2-mediated pheophorbide A efflux in HEK293/R482 cells incubated for 1 hr by FACScan flow cytometry. Format: cell-based. In short, it runs like this: (§2)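 Cells held drug-free 7 days. 3 × 10^5 cells were suspended in IMDM with 5% FCS and loaded with pheophorbide A (ex 395/em 670 nm) for 1 h, with or without LCA (20 μM for single-concentration accumulation) or Ko143 3 μM as reference. Read immediately by flow cytometry. Efflux inhibition was run over a concentration range; mean ± SD of three experiments.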

For data set [3] the target is unchanged. Nature of the data set: Modulation of ABCG2 (unknown origin) expressed in H460-MX20 cells assessed as increase in intracellular pheophorbide A accumulation at 20 uM incubated for 1 hr by FACScan flow cytometry. Format: cell-based. A digest of the protocol: as §2
(In general: A flow cytometer gives signals particle by particle.)

Data set [4] has the same target. Nature of the data set: Modulation of human ABCG2 expressed in HEK293/R482 cells assessed as increase in intracellular pheophorbide A accumulation at 20 uM incubated for 1 hr by FACScan flow cytometry. The data set is classed as cell-based. In short, it runs like this: as §2
The subject of a further data set is S1-M1-80. Nature of the data set: Cytotoxicity against human S1-M1-80 cells harboring ABCG2 (unknown origin) after 72 hrs by MTT assay. Format: functional, cell-based. The conditions noted are these: S1-M1-80, 72 h. A digest of the protocol: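 Cells seeded at 5000/well, allowed 24 h, then exposed to a concentration series for 72 h at 37 °C in DMSO vehicle (up to 0.5% v/v). HEK293 lines were read with CCK-8 and cancer lines with MTT. IC50 was taken from fitted dose-response curves over at least three independent experiments. Lines were kept drug-free for 7 days before assay.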

Data set [5] deals with T1, Broad substrate specificity ATP-binding cassette transporter ABCG2. Nature of the data set: Reversal of ABCG2 (unknown origin)-mediated multidrug resistance in human H460-MX20 cells assessed as fold change in topotecan IC50 at 3 uM after 72 hrs by MTT assay relative to topotecan IC50. Format: cell-based. A digest of the protocol:
(§3)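 Cells held drug-free 7 days, seeded at 5000 per well for 24 h, then exposed 72 h to mitoxantrone or topotecan dilutions with DMSO (≤0.5%), LCA 0.5–3.0 μM, or Ko143 1.0 μM. Viability was read by MTT. IC50 came from fitted dose-response curves of three independent experiments. Fold-reversal = IC50 without modulator divided by IC50 with modulator.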

For data set [6] the target is unchanged. Nature of the data set: Reversal of ABCG2 (unknown origin)-mediated multidrug resistance in human H460-MX20 cells assessed as fold change in topotecan IC50 at 0.5 uM after 72 hrs by MTT assay relative to topotecan IC50. The data set is classed as cell-based. In short, it runs like this: as §3
The target is the same in data set [7]. Nature of the data set: Reversal of ABCG2 (unknown origin)-mediated multidrug resistance in human H460-MX20 cells assessed as fold change in mitoxantrone IC50 at 0.5 uM after 72 hrs by MTT assay relative to mitoxantrone IC50. The data set is classed as cell-based. In short, it runs like this:
as §3

A further data set has as its system NCI-H460. Nature of the data set: Effect on mitoxantrone-induced cytotoxicity against human H460 cells assessed as fold change in mitoxantrone IC50 at 0.5 uM after 72 hrs by MTT assay relative to mitoxantrone IC50. Format: functional. In short, it runs like this: (§4)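 Parental S1 colon and H460 lung cancer cells were exposed for 72 h to a mitoxantrone or topotecan concentration series, with or without modulator at 0.5–3.0 μM, and read by MTT. Fold-reversal is IC50 without modulator divided by IC50 with modulator, taken from dose-response curves of three independent experiments.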

Data set [8] has as its system S1. Nature of the data set: Effect on topotecan-induced cytotoxicity against human S1 cells assessed as fold change in topotecan IC50 at 0.5 uM after 72 hrs by MTT assay relative to topotecan IC50. Format: functional. A digest of the protocol:
as §4

The subject of data set [9] is S1. Nature of the data set: Effect on mitoxantrone-induced cytotoxicity against human S1 cells assessed as fold change in mitoxantrone IC50 at 2 uM after 72 hrs by MTT assay relative to mitoxantrone IC50. Format: functional. In short, it runs like this:
as §4

In data set [10] the test system is S1. Nature of the data set: Effect on mitoxantrone-induced cytotoxicity against human S1 cells assessed as fold change in mitoxantrone IC50 at 1 uM after 72 hrs by MTT assay relative to mitoxantrone IC50. The data set is classed as functional. A digest of the protocol:
as §4

In data set [11] the test system is HEK293. Nature of the data set: Effect on topotecan-induced cytotoxicity against HEK293 cells assessed as fold change in topotecan IC50 at 3 uM after 72 hrs by CCK8 assay relative to topotecan IC50. Format: cell-based. To be noted: human, hek293, 72 h. A digest of the protocol:
(§5)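 Reversal assay in parental pcDNA-HEK293 and transfected HEK293 lines (ABCB1 for colchicine, ABCC1 for etoposide, ABCG2 for mitoxantrone/topotecan). Substrate drug series was given with or without nontoxic modulator (0.5, 1.0, 2.0 or 3.0 μM) for 72 h, with a CCK-8 read-out. Fold-reversal is substrate IC50 without modulator divided by IC50 with modulator. Three independent experiments.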

Data set [12] deals with HEK293. Nature of the data set: Effect on mitoxantrone-induced cytotoxicity against HEK293 cells assessed as fold change in mitoxantrone IC50 at 3 uM after 72 hrs by CCK8 assay relative to mitoxantrone IC50. Format: cell-based. The conditions noted are these: human, hek293, 72 h. A digest of the protocol:
as §5

The test system of data set [13] is HEK293. Nature of the data set: Effect on mitoxantrone-induced cytotoxicity against HEK293 cells assessed as fold change in mitoxantrone IC50 at 2 uM after 72 hrs by CCK8 assay relative to mitoxantrone IC50. The data set is classed as cell-based. The conditions noted are these: human, hek293, 72 h. A digest of the protocol: as §5
For data set [14], the target named is Multidrug resistance-associated protein 1 (Homo sapiens, UniProt P33527). Nature of the data set: Reversal of human ABCC1-mediated multidrug resistance in HEK293/MRP1 cells assessed as fold-change in etoposide IC50 at 1 uM after 72 hrs by CCK8 relative to etoposide IC50. Format: cell-based. A digest of the protocol:
as §1

Data set [15] concerns HEK293. Nature of the data set: Effect on etoposide-induced cytotoxicity against HEK293 cells assessed as fold change in etoposide IC50 at 3 uM after 72 hrs by CCK8 assay relative to etoposide IC50. The data set is classed as cell-based. The conditions noted are these: human, hek293, 72 h. A digest of the protocol:
as §5

Sequence of Multidrug resistance-associated protein 1 (P33527 whole entry): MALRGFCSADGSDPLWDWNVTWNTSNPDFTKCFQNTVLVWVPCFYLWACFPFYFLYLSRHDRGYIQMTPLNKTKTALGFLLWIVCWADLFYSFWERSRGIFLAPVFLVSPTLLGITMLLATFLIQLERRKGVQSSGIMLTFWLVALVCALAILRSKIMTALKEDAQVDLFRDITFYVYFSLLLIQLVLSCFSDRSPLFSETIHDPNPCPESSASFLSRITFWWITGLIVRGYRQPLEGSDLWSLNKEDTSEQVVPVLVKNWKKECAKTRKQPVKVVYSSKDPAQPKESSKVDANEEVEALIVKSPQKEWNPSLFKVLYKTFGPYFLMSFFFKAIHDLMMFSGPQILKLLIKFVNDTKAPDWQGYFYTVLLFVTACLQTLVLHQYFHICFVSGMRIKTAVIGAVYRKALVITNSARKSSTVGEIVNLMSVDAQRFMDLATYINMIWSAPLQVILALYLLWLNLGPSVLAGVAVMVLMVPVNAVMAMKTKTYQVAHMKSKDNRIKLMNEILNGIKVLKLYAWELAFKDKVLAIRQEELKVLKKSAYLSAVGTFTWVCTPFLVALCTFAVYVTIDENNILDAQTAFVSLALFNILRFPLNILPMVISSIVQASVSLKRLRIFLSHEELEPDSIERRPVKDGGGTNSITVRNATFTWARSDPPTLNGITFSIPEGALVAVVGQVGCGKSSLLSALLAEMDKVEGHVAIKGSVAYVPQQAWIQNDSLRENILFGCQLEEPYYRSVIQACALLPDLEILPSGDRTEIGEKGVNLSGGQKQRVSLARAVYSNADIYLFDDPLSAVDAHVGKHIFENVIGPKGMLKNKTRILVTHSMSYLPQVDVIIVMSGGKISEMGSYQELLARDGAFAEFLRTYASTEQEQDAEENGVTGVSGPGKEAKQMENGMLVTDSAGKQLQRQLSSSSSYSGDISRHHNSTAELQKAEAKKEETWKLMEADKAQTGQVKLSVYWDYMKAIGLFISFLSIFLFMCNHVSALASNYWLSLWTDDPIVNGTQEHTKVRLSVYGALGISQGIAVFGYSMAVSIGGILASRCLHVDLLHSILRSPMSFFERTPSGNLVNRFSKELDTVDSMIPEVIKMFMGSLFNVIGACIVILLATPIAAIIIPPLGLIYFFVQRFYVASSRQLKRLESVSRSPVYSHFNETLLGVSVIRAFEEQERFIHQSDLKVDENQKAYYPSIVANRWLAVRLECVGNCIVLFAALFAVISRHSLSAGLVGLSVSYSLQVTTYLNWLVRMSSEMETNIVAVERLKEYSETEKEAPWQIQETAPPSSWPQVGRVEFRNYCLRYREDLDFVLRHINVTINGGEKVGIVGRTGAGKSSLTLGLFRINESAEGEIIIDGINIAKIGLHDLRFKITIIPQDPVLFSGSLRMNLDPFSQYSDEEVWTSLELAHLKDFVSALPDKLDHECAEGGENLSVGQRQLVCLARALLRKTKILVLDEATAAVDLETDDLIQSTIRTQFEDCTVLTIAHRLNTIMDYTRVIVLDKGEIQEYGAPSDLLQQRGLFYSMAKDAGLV

Consider `C=CC(C)(C)c1cc(/C=C/C(=O)c2ccc(O)cc2)c(OC)cc1O` [LICOAGROCHACONE A], for which the “fold change (FC)” value in data set [1] is recorded as 8.1; in [5], 10.1; in data set [6] it was 3.6; in data set [7] it was 2.6; in the data set on NCI-H460, 0.8; in the data set on S1 [8], 0.9. Moreover, the “fold change (FC)” value was found to be 1.1 in the data set on S1 [9]; 1.1 in the data set with S1 [10]; 1 in the data set on HEK293 [11]; 1 in the data set with HEK293 [12]; 1 with HEK293 [13]; 1.3 in data set [14]. Also, the “fold change (FC)” value in the data set on HEK293 [15] is recorded as 0.8. Further, the “inhibition (INH)” value in data set [2] was “Dose-dependent effect”. In addition, the outcome in data set [3] and in data set [4] was Active. Moreover, the pIC50 with S1-M1-80 was 4.30 to 5.00.
